The values below come from paper PMC3045600 (Nucleic Acids Research, 2010).

“And” between values parts separate entries of the source, which are not always exact repeats. Equal values may be shown once. Read-outs that look alike come from different tables or passages of the source.

The target in assay [1] is T1, bacteriophage T4 DNA polymerase (gp43 exo−) (Enterobacteria phage T4, UniProt P04415, D219A).
T1 sequence (P04415 1-898 D219A): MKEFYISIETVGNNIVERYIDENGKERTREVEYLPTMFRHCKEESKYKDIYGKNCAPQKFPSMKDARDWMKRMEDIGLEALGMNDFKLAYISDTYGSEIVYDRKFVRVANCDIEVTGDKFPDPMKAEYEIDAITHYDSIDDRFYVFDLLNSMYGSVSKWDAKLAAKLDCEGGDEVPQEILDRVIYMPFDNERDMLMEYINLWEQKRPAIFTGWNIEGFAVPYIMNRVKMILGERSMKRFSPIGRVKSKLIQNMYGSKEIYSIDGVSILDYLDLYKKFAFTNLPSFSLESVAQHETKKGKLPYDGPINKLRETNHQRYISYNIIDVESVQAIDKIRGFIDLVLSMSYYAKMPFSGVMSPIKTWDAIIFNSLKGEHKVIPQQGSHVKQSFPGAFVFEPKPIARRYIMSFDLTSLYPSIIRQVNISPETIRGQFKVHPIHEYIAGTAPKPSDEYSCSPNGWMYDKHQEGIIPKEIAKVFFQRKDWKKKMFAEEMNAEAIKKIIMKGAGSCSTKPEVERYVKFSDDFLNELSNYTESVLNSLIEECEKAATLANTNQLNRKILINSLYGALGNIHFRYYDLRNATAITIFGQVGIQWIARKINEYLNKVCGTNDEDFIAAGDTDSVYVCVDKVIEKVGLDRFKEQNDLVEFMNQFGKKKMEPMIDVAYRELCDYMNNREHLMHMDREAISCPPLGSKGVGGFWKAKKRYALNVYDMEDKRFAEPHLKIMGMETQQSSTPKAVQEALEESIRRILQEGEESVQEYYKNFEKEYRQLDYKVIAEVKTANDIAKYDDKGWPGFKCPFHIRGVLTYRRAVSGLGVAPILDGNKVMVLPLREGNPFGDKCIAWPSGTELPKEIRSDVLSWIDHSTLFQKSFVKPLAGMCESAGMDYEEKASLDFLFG
The assay is classed as biochemical. The note with it: 150 µM dXTP, then 500 µM dGTP, quenched at 180 s; 13/20SP-mer. The method, boiled down:
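Exonuclease-deficient T4 gp43 (D219A), 500 nM, with 250 nM 5′-32P-labelled 13/20SP-mer, in 25 mM Tris–OAc pH 7.5, 150 mM KOAc, 10 mM 2-mercaptoethanol and 10 mM Mg2+ at 25°C. Test nucleotide (150 µM) was inserted for 5 min, then 500 µM dGTP was added. Reactions were quenched with 350 mM EDTA and resolved on 20% sequencing gels. Extended versus non-extended primer was quantified by phosphorimaging, corrected for the zero point.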

For assay [2], the target named is T2, exonuclease-deficient bacteriophage T4 DNA polymerase (gp43 exo−) (Enterobacteria phage T4, UniProt P04415, D219A).
T2 sequence (P04415 1-898 D219A): T1 sequence (P04415 1-898 D219A)
The note with it: opposite thymine, cited from earlier work; for Kd: read-out: Kd, app.

The target in assay [3] is T2, exonuclease-deficient bacteriophage T4 DNA polymerase (gp43 exo−). Conditions: double abasic site, cited from earlier work; for Kd: read-out: Kd, app.
Assay [4] has the same target. Conditions: single abasic site, cited from earlier work; for Kd: read-out: Kd, app.
The target is the same in assay [5]. Conditions: blunt end DNA, cited from earlier work; for Kd: read-out: Kd, app.
Assay [6] concerns the target T1, bacteriophage T4 DNA polymerase (gp43 exo−). Conditions: previously demonstrated; cited from earlier work.

For `O=P(O)(O)OP(=O)(O)OP(=O)(O)OC[C@H]1O[C@@H](n2ccc3cc(-c4ccccc4)ccc32)C[C@@H]1O` [5-PhITP], the “Extension beyond the nucleotide paired opposite an abasic site” value in assay [1] is reported as “does not extend”. Besides, the kpol in assay [2] is 0.16 ± 0.01 s⁻¹; in assay [3], 45 ± 3 s⁻¹; in assay [4], 53 s⁻¹ and 53 ± 4 s⁻¹; in assay [5], 0.007 ± 0.004 s⁻¹. Moreover, the results for the “kpol/Kd, app” value in assay [2], in assay [3] and in assay [5] were 6400 M⁻¹ s⁻¹, 3 750 000 M^−1 s^−1 and 160 M⁻¹ s⁻¹, respectively. The Kd is 25 ± 7 µM in assay [2], 12 ± 2 µM in assay [3], 14 ± 3 µM in assay [4] and 45 ± 8 µM in assay [5].

With `Nc1nc2c(ncn2[C@H]2C[C@H](O)[C@@H](COP(=O)(O)OP(=O)(O)OP(=O)(O)O)O2)c(=O)[nH]1` [dGTP], the “Extension beyond the nucleotide paired opposite an abasic site” value in assay [6] is “extends beyond”.

On to `O=[N+]([O-])c1ccc2c(ccn2C2CC(O)C(COP(=O)(O)OP(=O)(O)OP(=O)(O)O)O2)c1` (stereo not shown) [5-NITP], for which, in assay [1], the “Extension beyond the nucleotide paired opposite an abasic site” value was “does not extend”. Further, the kpol in assay [2] was 0.9 ± 0.1 s⁻¹; in assay [3], 70 ± 6 s⁻¹; in assay [4] it was 126 s⁻¹ and 126 ± 7 s⁻¹; in assay [5], 0.015 ± 0.004 s⁻¹. The “kpol/Kd, app” value in assay [2] was 100 000 M^−1 s^−1; in assay [3], 3 890 000 M^−1 s^−1; in assay [4], 7 000 000 M^−1 s^−1; in assay [5], 710 M⁻¹ s⁻¹. In addition, the Kd is 9 ± 1 µM in assay [2], 18 ± 5 µM in assay [3], 18 ± 3 µM in assay [4] and 21 ± 8 µM in assay [5].

As for `Nc1ncnc2c1ncn2[C@H]1C[C@H](O)[C@@H](COP(=O)(O)OP(=O)(O)OP(=O)(O)O)O1` [dATP], the “Extension beyond the nucleotide paired opposite an abasic site” value is recorded as “showed extension beyond the abasic site” in assay [1] and “extends beyond” in assay [6]. The kpol in assay [2] was 100 ± 10 s⁻¹; in assay [3], 0.55 ± 0.05 s⁻¹; in assay [4], 0.15 ± 0.01 s⁻¹. The “kpol/Kd, app” value was 10 000 000 M^−1 s^−1 in assay [2], 3500 M⁻¹ s⁻¹ in assay [3] and 4300 M⁻¹ s⁻¹ in assay [4]. Further, the values for the Kd in assay [2], in assay [3] and in assay [4] were 10 ± 2 µM, 157 ± 28 µM and 35 ± 5 µM, respectively.
